pCIP destab – lowers stability of the mouse p/CIP coactivator protein; Q05BA5; F442A p/CIP-EGFP cells, EGFP fluorescence, 16 h; decrease of EGFP signal, % at 10 µM; 290,000 compounds, 0.01% hits;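 active = EGFP signal decrease of at least 30% at 10 µM or well 3 SD below plate mean, unless failing retest; inactive = the rest, including hits failing retest or dose response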
Cl transport mod – modulators of human KCC2 chloride dependent transport; Q9H2X9; B-score of Tl+ flux slope (higher = more flux/activation; lower = inhibition) at 10 µM; KCC2 cells, thallium flux FluoZin-2 fluorescence; 190,000 compounds, 2.2% hits;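 active = thallium flux slope and its plate-corrected score both differing from the plate sample mean at a set confidence after two filtering rounds, in either direction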;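 also: slope of fluorescence scaled to starting intensity during 10 to 20 s after thallium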
ABCB6 inh 2 – blocks the human ABCB6 transporter; Q9NP58; K562-ABCB6 porphyrin accumulation, flow cytometry, 1 h; hits give low values; 360,000 compounds, 0.19% hits; AID 602162; fluorescence ratio to DMSO, % at 10 µM;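 active = fluorescence ratio to DMSO below 75%, the collection mean minus 3 SD; inconclusive = too few cells collected in the well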;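 also: signal is porphyrin accumulated inside mitochondria; 100% equals median channel fluorescence of DMSO control wells; lower ratio means ABCB6 inhibition with less porphyrin fluorescence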
Target sequence (Q9NP58 whole entry, looked up): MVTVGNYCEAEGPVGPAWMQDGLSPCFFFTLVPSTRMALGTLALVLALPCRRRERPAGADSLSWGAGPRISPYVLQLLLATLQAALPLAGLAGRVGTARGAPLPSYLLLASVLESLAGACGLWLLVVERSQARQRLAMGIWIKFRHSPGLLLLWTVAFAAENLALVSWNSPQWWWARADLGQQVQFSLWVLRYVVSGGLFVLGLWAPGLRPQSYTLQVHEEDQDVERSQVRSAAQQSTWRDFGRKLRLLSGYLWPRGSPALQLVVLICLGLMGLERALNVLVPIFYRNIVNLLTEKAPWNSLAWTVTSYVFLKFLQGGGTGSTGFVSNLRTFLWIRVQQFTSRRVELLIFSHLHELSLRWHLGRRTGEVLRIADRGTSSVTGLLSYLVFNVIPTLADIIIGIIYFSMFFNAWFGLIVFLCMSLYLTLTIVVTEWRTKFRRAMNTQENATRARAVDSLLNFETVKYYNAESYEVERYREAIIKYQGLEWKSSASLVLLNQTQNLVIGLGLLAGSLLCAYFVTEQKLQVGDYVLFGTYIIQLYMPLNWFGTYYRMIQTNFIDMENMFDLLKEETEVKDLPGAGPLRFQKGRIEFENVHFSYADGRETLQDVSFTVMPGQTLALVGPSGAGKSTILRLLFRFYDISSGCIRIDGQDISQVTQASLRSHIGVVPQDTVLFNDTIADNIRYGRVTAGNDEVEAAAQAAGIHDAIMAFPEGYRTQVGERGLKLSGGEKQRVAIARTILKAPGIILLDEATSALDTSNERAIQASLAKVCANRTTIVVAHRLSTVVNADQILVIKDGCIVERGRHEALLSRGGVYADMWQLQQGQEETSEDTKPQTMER
V-ATPase pHluor – regulators of yeast V-ATPase proton transport; response, % at 10 µM; 350,000 compounds, 0.37% hits; S. cerevisiae, pHLuorin cytosolic pH fluorescence; AID 504577; in the data active = response mostly above about 7.3%, no sharp cut-off; inactive = mostly below about 5.4%; also: actives read high
Dynein cargo inh – dynein cargo transport inhibition; z-score, hits read low; 220,000 compounds, 0.47% hits; AID 1381; 3617.4 mouse cells, GR-EGFP nuclear translocation imaging; test concentration mostly 20 µM; stimulated with dexamethasone, 1 µM; hits give low values;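 active = plate z-score of nuclear minus cytoplasmic receptor signal below a set negative limit, without overly bright fluorescence or cell loss, cut at about -3.5 in these data, passing the limit was not always enough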;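 also: z-score of nuclear minus cytoplasmic ring GR-EGFP intensity difference per well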
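Also added: dexamethasone, 1.0 µM final. Medium: tet-free, stripped-serum medium. Detection: fixed, Hoechst-stained cells imaged at 10x for EGFP. Read-out: nuclear-to-cytoplasmic GR-EGFP distribution per well. Times: induction 48 h, compound 1 h, agonist 30 min.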
KCC2 secondary – confirmation of human KCC2 transport modulators; shares compounds with Cl transport mod; HEK293-KCC2, thallium flux, FluoZin2 fluorescence; hits give high values; normalised thallium flux (F/F0 slope) at 10 µM; 3,700 compounds, 15% hits;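 active = thallium flux slope above the same plate's solvent-only control mean plus 3 SD; inconclusive = the two replicate wells disagree; inactive = no significant difference from solvent-only control wells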
KCC2 bumet counter – thallium flux persisting under bumetanide in KCC2 cells, counter-screen secondary assay | HEK293-KCC2 + bumetanide/ouabain, thallium flux FluoZin2; hits give high values | shares compounds with Cl transport mod | normalized thallium flux at 10 µM | 3,700 compounds, 49% hits;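 active = thallium entry rate above the same plate's blocked-transporter control wells by more than 3 SD; inconclusive = the two repeat wells disagree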;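 also: raw slope of fluorescence over initial fluorescence between 10 and 20 s after thallium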
KCC2 sec2 – KCC2 (human) modulation, second secondary assay. shares compounds with Cl transport mod. HEK293-KCC2, thallium flux FluoZin2 fluorescence; actives lie on both sides; F/F0 rise rate, 10–20 s post-thallium. normalized thallium flux at 10 µM. 3,700 compounds, 23% hits;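 active = thallium flux slope more than 3 SD above or below the plate's solvent-only control mean, mostly below; inconclusive = the two repeat wells disagreed; inactive = no significant shift from solvent-only controls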;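 also: raw slope with 0.1% DMSO as baseline and bumetanide as block control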
HEK293 Tl flux – parental HEK flux effect, counter-screen | thallium flux rate (normalised fluorescence) at 10 µM | HEK293 parental cells, thallium flux FluoZin2, ouabain; baseline-ratio fluorescence slope, 10–20 s after thallium | 3,700 compounds, 46% hits | shares compounds with Cl transport mod;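 active = thallium flux rate significantly above the same plate's solvent-only control wells, beyond their mean plus 3 SD; inconclusive = the two replicate wells gave conflicting results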
KCC2 ouabain – confirmation of human KCC2 modulators with ouabain; shares compounds with Cl transport mod; HEK293-KCC2, thallium flux FluoZin2 fluorescence; bidirectional: low = inhibitor, high = activator; raw Tl+ flux slope (below DMSO = inhibition, above = activation) at 10 µM; 3,700 compounds, 48% hits;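 active = thallium flux slope beyond 3 SD from same-plate DMSO control mean in most replicates, usually higher, sometimes lower; inconclusive = repeat tests gave conflicting results; inactive = no significant difference from controls in most replicates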;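 also: slope of initial-normalized fluorescence between seconds 10 and 20 after thallium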
HEK counter2 – acts in parental HEK cells, second KCC2 counter-screen | 3,700 compounds, 33% hits | AID 1718 | HEK293 parental, thallium flux FluoZin-2 fluorescence slope | thallium flux slope at 10 µM | shares compounds with Cl transport mod;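 active = thallium flux slope above the same plate's solvent-control mean plus 3 SD in both duplicate wells; inconclusive = duplicate wells that disagreed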;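 also: run without ouabain in cells lacking the KCC2 cotransporter; slope of fluorescence scaled to its starting value between 10 and 20 s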
* marks the source's active call; other numbers are inactive results; ? = inconclusive; . = not tested or not shown. This is one part of a sample in which hits are shown more often than they occur.

SMILES | pCIP destab | Cl transport mod | ABCB6 inh 2 | V-ATPase pHluor | Dynein cargo inh | KCC2 secondary | KCC2 bumet counter | KCC2 sec2 | HEK293 Tl flux | KCC2 ouabain | HEK counter2
Cc1ccc(NC(=S)NC(=O)c2c(-c3ccccc3Cl)noc2C)cc1 | -6 | 5.4* | 103 | 0 | 0.21 | 0.0075 | 0.035* | 0.028 | 0.015* | 0.037* | ?
COC(=O)c1sccc1NC(=S)N1CC(C)CC(C)C1 (stereo not given) | -11 | 0.016 | 98 | -3 | 0.58 | . | . | . | . | . | .
NC(=O)c1ccccc1NC(=O)Nc1cccc2ccccc12 | 9 | -4.1* | 97 | 0 | -0.47 | ? | 0.0063 | 0.029 | 0.006 | 0.019 | 0.0095
CC1CN(c2oc(Cc3cccc4ccccc34)nc2C#N)CC(C)O1 (stereo not given) | -18 | . | 99 | -3 | -0.51 | . | . | . | . | . | .
CC(C)(C)C(=O)NNC(=O)COc1ccc2ccccc2c1Br | -1 | 7.8* | 97 | -1 | -0.21 | 0.0071 | 0.02* | 0.029 | 0.011* | 0.027* | ?
CN(C)CC(O)COc1cccc(OCC(O)CN(C)C)c1 (stereo not given) | 1 | . | 88 | 0 | -0.78 | 0.0075 | 0.0044 | 0.031 | 0.0079 | 0.02 | 0.01
CC(C)Cn1c(-c2ccc(Br)cc2)c[nH]c1=S | 0 | 22* | 94 | -2 | 0.69 | 0.0067 | 0.028* | ? | 0.025* | 0.029* | 0.025*
O=C(Nc1nc2ccccc2s1)c1cnccn1 | 2 | 1.2 | 98 | -5 | 0.16 | . | . | . | . | . | .
NC(=O)c1cnc(Cc2c[nH]c3ccccc23)c(I)c1 | . | . | 103 | . | . | . | . | . | . | . | .
CCN=C1S/C(=C\c2ccc(N3CCOCC3)cc2C)C(=O)N1CC | 4 | 0.89 | 91 | -1 | 0.13 | . | . | . | . | . | .
O=C(CNc1cccc(Br)c1)Nc1ccc(S(=O)(=O)N2CCCCC2)cc1 | . | . | 94 | -2 | . | . | . | . | . | . | .
COc1cc(C(=O)NC(=S)N(C)Cc2ccccc2)cc(OC)c1OC | 1 | 11* | 90 | 1 | 3 | 0.018* | 0.051* | 0.031 | 0.017* | 0.033* | 0.012*
O=C(Nc1csnn1)c1csnn1 | 2 | -0.41 | 97 | 0 | 0.51 | . | . | . | . | . | .
Cc1cc(C)n2c(=O)c3ccc(Cl)cc3nc2c1C#N | -5 | -1.3 | 102 | 1 | 0.5 | . | . | . | . | . | .
O=S1(=O)C=C(SCc2cccc(Cl)c2)Nc2ccccc21 | 3 | -3.4* | 95 | 2 | -0.22 | ? | 0.0054 | 0.03 | 0.0072 | 0.016* | 0.01
Cc1cc(C)c2nc(N3CCC(C(=O)N4CCN(c5ncccn5)CC4)CC3)sc2c1 | 6 | -1.6 | 86 | -1 | -0.15 | . | . | . | . | . | .
Cc1ccc(-n2cccc2/C=C2/C(=N)N3C(=NC2=O)SN=C3S(C)(=O)=O)cc1 | 3 | -3.7 | 97 | 0 | -0.36 | . | . | . | . | . | .
S=c1[nH]c2ccc(Cl)cc2s1 | 3 | 86* | 95 | -4 | -0.18 | 0.043* | 0.098* | 0.085* | 0.087* | 0.087* | 0.058*
Fc1ccccc1COc1ccc2ccccc2c1CNc1nn[nH]n1 | -39 | -5.9* | 105 | 1 | 0.23 | 0.0059 | 0.0043 | 0.02* | ? | 0.0087* | ?
COc1ccc2c(c1OC)C(=O)N(c1ccc(C)c(C)c1)C2=O | -14 | -0.064 | 99 | -1 | 0.8 | . | . | . | . | . | .
O=C(CN1C(=O)NC2(CCCCCC2)C1=O)c1ccc(Cl)s1 | . | . | 100 | -1 | . | . | . | . | . | . | .
O=C(Nc1nnc(-c2ccco2)o1)c1ccc(N2C(=O)CCC2=O)cc1 | 5 | -0.49 | 86 | 1 | 0.0057 | . | . | . | . | . | .
COc1ccc(S(=O)(=O)NCC(c2cccnc2)N2CCN(C)CC2)cc1OC (stereo not given) | 3 | . | 99 | -6 | . | . | . | . | . | . | .
COc1ccccc1C(=O)Nc1c2c(nn1-c1cccc(C)c1C)CS(=O)C2 (stereo not given) | -9 | 6.7* | 94 | 0 | -0.67 | 0.0068 | 0.0039 | 0.028 | ? | 0.018 | 0.0097
CC1CCCCN1S(=O)(=O)c1ccc(C(=O)Nc2nnc(-c3ccccc3Cl)o2)cc1 (stereo not given) | -1 | 17* | 100 | 2 | 0.18 | 0.014* | 0.053* | 0.034 | ? | 0.042* | ?
SMILES | pCIP destab | Cl transport mod | ABCB6 inh 2 | V-ATPase pHluor | Dynein cargo inh | KCC2 secondary | KCC2 bumet counter | KCC2 sec2 | HEK293 Tl flux | KCC2 ouabain | HEK counter2
O=C(COc1ccc2ccccc2c1Br)Nn1cnnc1 | 8 | -4.7* | 103 | 1 | 2.8 | 0.0066 | ? | 0.025* | 0.0079 | ? | 0.011
CCOC(=O)Cn1c(=S)[nH]c2c(oc3ccc(Cl)cc32)c1=O | -10 | . | 114 | -2 | -0.88 | 0.022* | 0.041* | 0.033 | 0.02* | 0.04* | 0.014*
O=C(Nc1ccccc1)c1ccc(S(=O)(=O)N2CCCCC2)cc1 | -1 | 1.2 | 102 | -3 | 1 | . | . | . | . | . | .
CCOc1ccc(/C=C2\SC(=S)N(NS(=O)(=O)c3ccc(C)cc3)C2=O)cc1OC | -11 | 24* | 95 | 0 | -0.87 | 0.0065 | 0.039* | 0.029 | 0.021* | ? | 0.014*
CC(C(=O)N=c1sc2ccccc2n1C)N1C(=O)C2CC=CCC2C1=O (stereo not given) | -8 | . | 101 | -2 | 0.36 | 0.0072 | ? | ? | 0.0073 | ? | 0.011
CC(C)(C)NC(=O)C1c2ccccc2OCC(=O)N1CC(F)(F)F (stereo not given) | . | . | 97 | . | . | . | . | . | . | . | .
COc1ccc(S(=O)(=O)N2CCN(Cc3ccccc3)CC2)c(C)c1 | -2 | . | 94 | -5 | . | . | . | . | . | . | .
O=C(CSc1nncs1)NNC(=O)c1ccco1 | . | . | 92 | 1 | . | . | . | . | . | . | .
CCNc1nc(OC)nc(Oc2ccc(C(=O)OC)cc2)n1 | 10 | -0.38 | 98 | 0 | -0.037 | . | . | . | . | . | .
O=C(Nc1ccc2c(c1)Cc1ccccc1-2)c1ccco1 | 1 | . | 103 | . | -0.74 | ? | 0.05* | 0.032 | 0.023* | 0.028 | 0.013*

Bioassay records from PubChem.
